This is a sample that favours compounds with a hit; in the whole collection about 3% have one here.
ABHD5-PLIN5 inh = ABHD5-PLIN5 interaction inhibitors, primary screen, cell lysate, split luciferase complementation, luminescence | AID 602281, 2012 | Perilipin-5 (Homo sapiens) + 1-acylglycerol-3-phosphate O-acyltransferase ABHD5 (Homo … | Split G. princeps luciferase complementation, 4 h | actives 0.78% (n = 360,000) | inhibition, % at 4 µM;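 active means inhibition above the mean inhibition across every tested compound plus 3 SD, cut at about 22% in these data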
MC4R antagonist = MC4R antagonists of cAMP signaling, primary screen, cell-based, TR-FRET, antagonist arm of biased-ligand search. MC4R-expressing cells, MTII-stimulated cAMP, LANCE TR-FRET. inhibition, % at 6.5 µM. Melanocortin receptor 4 (Homo sapiens), P32245. actives 0.48% (n = 360,000);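 active means inhibition above its plate's cutoff, the mean of tested wells on that plate plus 3 SD, cut at about 29% in these data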
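Assay system: human MC4R-expressing U2OS cells; reagent: Melanotan II stimulation of cells; dosing: 6.5 µM single dose; timing: compound 30 min, challenge 1 h, detection 1 h; signal: TR-FRET cAMP assay; replicates: one well per compound, no replicates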
B2AR ag = beta2AR agonists driving receptor internalization, primary screen, cell-based, FAP fluorogen, flow cytometry. AID 504454, 2011. Beta-2 adrenergic receptor (Homo sapiens), P07550. actives 0.43% (n = 340,000). response, % (no concentration beside the values). Am2.2-beta2AR cells;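 active means response above a set limit, near 3 SD of response in nonfluorescent compounds, cut at about 42% in these data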
MC4R barr agon = MC4R agonists recruiting beta-arrestin, primary screen, cell-based, luminescence, agonist arm of biased-ligand search; Melanocortin receptor 4 (Homo sapiens), P32245; U2OS MC4R beta-arrestin complementation; percent of melanotan II response, DMSO zero; AID 540308, 2011; actives 0.98% (n = 360,000); activation, % at 8.9 µM;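 active means activation above a per-plate cutoff, the mean activation of sample wells on that plate plus 3 SD, cut at about 8% in these data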
PfG6PD inh = PfG6PD enzyme inhibitors, primary screen, biochemical, fluorescence intensity, uHTS; inhibition, % at 20 µM; actives 0.78% (n = 350,000); PfGluPho enzyme, NADPH resazurin-diaphorase fluorescence;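 active means inhibition reaching at least a set limit at 20 µM in the primary screen, cut at about 59% in these data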
U2OS cAMP counter = nonselective cAMP signaling inhibitors, parental cells, counter-screen for MC4R biased antagonist project, cell-based, TR-FRET, U2OS, forskolin, triplicate; shares compounds with MC4R antagonist; LANCE TR-FRET; inhibition, % at 6.5 µM; actives 26% (n = 1,600); AID 602193, 2012;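 active means mean inhibition over triplicates above the low-control well mean plus 3 SD, set per campaign, cut at about 13% in these data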;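 further: signal is single emission at 671 nm which falls as cellular cAMP rises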
MC4R cAMP antag = MC4R cAMP antagonists, retest, confirmation, cell-based, TR-FRET; shares compounds with MC4R antagonist; MC4R-expressing cells, MTII-stimulated cAMP; inhibition, % at 6.5 µM; actives 27% (n = 1,600); in the data active means inhibition above about 29%
Each line names hits and unclear results; the compound was inactive in the other large screens (follow-up assays come after a bar, where shown).

CC(C)CCOc1ccc(/C=C2\CCn3c2nc2cc(C(=O)O)ccc2c3=O)cc1	MC4R antagonist 32 | U2OS cAMP counter inactive | MC4R cAMP antag inactive
c1ccc(CNc2ncnc3scc(-c4cccs4)c23)nc1	none
O=C(Nc1nccs1)c1cc2cc(Cl)ccc2oc1=O	MC4R antagonist 32.8 | U2OS cAMP counter inactive | MC4R cAMP antag inactive
S=c1[nH]nc(-c2cccc(Br)c2)o1	MC4R antagonist 46 | U2OS cAMP counter 16 | MC4R cAMP antag inactive
O=C(O)c1cc(-c2cccs2)nc2ccc(Br)cc12	MC4R antagonist 111 (no result: PfG6PD inh) | U2OS cAMP counter 98 | MC4R cAMP antag 153
COC(=O)c1c(N2C(=O)[C@H]3[C@@H](C2=O)[C@]2(C(=O)Nc4c2ccc(C)c4C)N2CCC[C@@H]32)sc(C)c1C	MC4R antagonist 33 | U2OS cAMP counter inactive | MC4R cAMP antag inactive
Cc1ccc(S(=O)(=O)Nc2nc(C)cc(NN)n2)cc1	MC4R antagonist 28.8 | U2OS cAMP counter inactive | MC4R cAMP antag inactive
N#CC1(NC(=O)Cn2ncc(Cl)c(Cl)c2=O)CCCCC1	MC4R antagonist 35 | U2OS cAMP counter 25 | MC4R cAMP antag 37
CC(C)(C)NC(=O)C1(N2C(=O)c3ccccc3C2=O)CCCC1	none
Cc1ccc(/C=C/C(=O)c2ccccc(=O)c2O)c(C)c1	none
CC(=O)c1nn(-c2ccccc2)cc1C(=O)c1ccc(C)cc1	none
O=C(Cn1nc(-c2ccccc2)c2ccccc2c1=O)Nc1ccc(F)cc1	none
Cc1c(C)n(CCCN(C)C)c2ncnc(Nc3ccc(F)cc3)c12	none
CC(C)Oc1ccc(S(=O)(=O)N2CCOCC2)cc1NC(=O)C1=COCCO1	none
CCc1ccc(OCC(=O)NC(NC(=S)Nc2ccccc2OC)C(Cl)(Cl)Cl)cc1 (configuration not stated)	MC4R antagonist 38 | U2OS cAMP counter inactive | MC4R cAMP antag inactive
O=C(NCc1cccnc1)c1cccnc1-c1nc2ccccc2s1	none
S=c1[nH]c(-c2ccccc2)cn1/N=C/c1cccc2ccccc12	MC4R antagonist 29 | U2OS cAMP counter inactive | MC4R cAMP antag inactive
Cc1ncn(-c2ccc(C(=O)Oc3ccccc3)cn2)n1	MC4R antagonist 29 | U2OS cAMP counter inactive | MC4R cAMP antag inactive
O=C(O)CSc1nc2ccccc2nc1Cc1ccccc1F	MC4R antagonist 31 | U2OS cAMP counter inactive | MC4R cAMP antag inactive
CCOC(=O)C(C)(C)NS(=O)(=O)c1ccc(Cl)c([N+](=O)[O-])c1	MC4R antagonist 39.8 | U2OS cAMP counter 20.8 | MC4R cAMP antag 35.0
CC1(C)CC(=O)C(CO)=C(c2cccc3ccccc23)C1=O	none
Cc1nc(CNS(=O)(=O)c2ccc(F)cc2)cs1	none
CCOC(=O)c1cnc2ccc(OCC)cc2c1NCc1ccccc1OC	MC4R antagonist 47.5 | U2OS cAMP counter 16.4 | MC4R cAMP antag 47.6
CCN(CC)C(=O)C(=O)Nc1ccc(Oc2ccccc2)cc1	MC4R antagonist 33 | U2OS cAMP counter inactive | MC4R cAMP antag inactive
Nc1nc(Cl)c(C=O)c(N2CCCCC2)n1	MC4R antagonist 37 | U2OS cAMP counter 20 | MC4R cAMP antag inactive
O=C(NC(=S)Nc1nc(-c2ccccc2)cs1)c1cccnc1	none
COc1ccc(-n2nc3c(N4CCC(C(=O)NCCc5ccco5)CC4)nnc(C)c3c2C)cc1	none
Cc1cc(C)n(-c2nnc(NC34CC5CC(CC(C5)C3)C4)nn2)n1	MC4R antagonist 29.5 | U2OS cAMP counter inactive | MC4R cAMP antag inactive
CN(C)S(=O)(=O)c1cccc(NC(=O)c2cccc(N3C(=O)CCC3=O)c2)c1	none
CC(C)(C)c1nnc(NC(=O)c2cc(-c3ccccc3)nc3ccccc23)s1	none
S=C1NC[C@H](Cc2ccccc2)N1CC1CCN(CCCC2CCCC2)CC1	MC4R antagonist 63 | U2OS cAMP counter inactive | MC4R cAMP antag inactive
Cc1cc(C)cc(OCC(=O)Nc2ccc(N3CCN(S(C)(=O)=O)CC3)cc2)c1	none
COc1cccc(Nc2nc(-c3sc(NC(=O)c4ccco4)nc3C)cs2)c1	MC4R antagonist 35 | U2OS cAMP counter inactive | MC4R cAMP antag inactive
CC(N1CCOC1=O)S(=O)(=O)c1ccccc1 (configuration not stated)	none
COCCN(CCOC)S(=O)(=O)c1ccc(C(=O)Nc2ccc(S(=O)(=O)Nc3nccc(C)n3)cc2)cc1	MC4R antagonist 29.5 | U2OS cAMP counter inactive | MC4R cAMP antag inactive
CCC(=O)Nc1cc(-c2cc3ccccc3oc2=O)ccc1OC	none
O=C(O)c1cnn(-c2nc(-c3cccc([N+](=O)[O-])c3)cs2)c1C(F)(F)F	MC4R antagonist 33 | U2OS cAMP counter inactive | MC4R cAMP antag inactive
Cc1ccc(C(=O)O)cc1NC(=O)Nc1ccc2c(c1)OCO2	MC4R antagonist 30 | U2OS cAMP counter inactive | MC4R cAMP antag inactive
Cc1cccc(NC(=O)NCC2CC2)c1	MC4R antagonist 30.0 | U2OS cAMP counter inactive | MC4R cAMP antag inactive
CC1(C(=O)NS(=O)(=O)C2CC2)CCCN(C(=O)COCc2ccccc2)C1 (configuration not stated)	none (no result: B2AR ag, PfG6PD inh)
O=S(=O)(NCC1CCCO1)c1cnc(Cl)c(Br)c1 (configuration not stated)	MC4R antagonist 28.5 | U2OS cAMP counter 19.0 | MC4R cAMP antag 43.3
COc1ccc(CNC(=O)c2ccc(-c3ccc(F)c(F)c3)c3ccoc23)cc1OC	MC4R antagonist 39.6 (no result: B2AR ag, PfG6PD inh) | U2OS cAMP counter inactive | MC4R cAMP antag inactive
CN(C)S(=O)(=O)n1cnc(C(CCO)c2ncn(S(=O)(=O)N(C)C)c2CCCO)c1 (configuration not stated)	none
COc1ccc(C(=O)/C=C/C(=O)N(CC(=O)NC2CCCCC2)Cc2ccccc2)c(O)c1	MC4R antagonist 40, B2AR ag 111 | U2OS cAMP counter inactive | MC4R cAMP antag inactive
CCOc1ccc(-c2nnc3ccc(SCC(=O)N4CCN(c5ccccc5)CC4)nn23)cc1	MC4R antagonist 31.8 | U2OS cAMP counter inactive | MC4R cAMP antag inactive
Cc1c(NC(=S)N/C(=N/S(=O)(=O)c2ccccc2)c2ccccc2)c(=O)n(-c2ccccc2)n1C	MC4R antagonist 29.6 | U2OS cAMP counter inactive | MC4R cAMP antag inactive
CC(=O)Oc1ccccc1N(C(C)=O)S(=O)(=O)c1cccc([N+](=O)[O-])c1	none

Screens deposited in PubChem by several laboratories.
